Experimental data published in ChEMBL document CHEMBL4014345, “Development of Selective Clk1 and -4 Inhibitors for Cellular Depletion of Cancer-Relevant Proteins” (J Med Chem, 2017).
Blank lines part the entries; values can stand above or below the molecule they belong to. Active and inactive are the calls of the source. The rule behind the calls is not given here.

Experiments:
[1] = target: T1, Dual specificity protein kinase CLK1 (Homo sapiens, UniProt P49759); test: Inhibition of recombinant human GST-tagged Clk1 expressed in Escherichia coli at 100 nM using RS repeat substrate peptide after 15 mins in presence of [gamma-32]-ATP
Target sequence in this assay (P49759 whole entry, looked up): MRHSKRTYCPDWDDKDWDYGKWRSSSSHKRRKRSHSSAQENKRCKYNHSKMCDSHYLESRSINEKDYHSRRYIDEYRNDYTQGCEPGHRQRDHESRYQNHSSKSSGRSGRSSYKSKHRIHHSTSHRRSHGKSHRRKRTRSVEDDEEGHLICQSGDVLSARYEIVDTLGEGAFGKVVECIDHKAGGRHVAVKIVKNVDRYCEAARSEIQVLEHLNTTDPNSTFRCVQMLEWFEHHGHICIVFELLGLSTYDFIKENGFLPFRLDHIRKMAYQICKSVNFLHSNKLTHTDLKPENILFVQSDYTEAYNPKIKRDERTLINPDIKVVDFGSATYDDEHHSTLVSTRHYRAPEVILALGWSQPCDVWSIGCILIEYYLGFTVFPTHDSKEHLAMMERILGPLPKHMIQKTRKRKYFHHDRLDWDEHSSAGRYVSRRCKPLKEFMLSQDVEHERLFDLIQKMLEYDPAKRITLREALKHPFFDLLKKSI

[2] = target: T2, Dual specificity protein kinase CLK1/CLK4 (Homo sapiens, UniProt Q9HAZ1+P49759); test: Inhibition of CLK1/4 in human T24 cells assessed as down regulation of HDAC1 expression at 10 uM after 3 days by Western blot analysis relative to control; type: cell-based
In short: (§1)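 T24 or MDA-MB-231 cells were grown in DMEM to 70% confluency. The medium was replaced with compound diluted in DMEM, and cells were kept 3 days. Total protein was immunoblotted with monoclonal antibodies in 3% BSA/PBS against EGFR, p70S6K α, PARP-1, ERK2, HDAC1, CD44, PCNA and GRP94.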

[3] = target: T2, Dual specificity protein kinase CLK1/CLK4; test: Inhibition of CLK1/4 in human MDA-MB-231 cells assessed as down regulation of EGFR expression at 20 uM after 3 days by Western blot analysis relative to control; type: cell-based; in short: as §1
[4] = target: T2, Dual specificity protein kinase CLK1/CLK4; test: Inhibition of CLK1/4 in human MDA-MB-231 cells assessed as down regulation of EGFR expression at 2.5 uM after 3 days by Western blot analysis relative to control; type: cell-based; in short: as §1
[5] = target: T2, Dual specificity protein kinase CLK1/CLK4; test: Inhibition of CLK1/4 in human MDA-MB-231 cells assessed as down regulation of S6 kinase expression after 3 days by Western blot analysis; type: cell-based; in short: as §1
[6] = target: T2, Dual specificity protein kinase CLK1/CLK4; test: Inhibition of CLK1/4 in human T24 cells assessed as down regulation of HDAC1 expression after 3 days by Western blot analysis; type: cell-based; in short: as §1
[7] = target: T2, Dual specificity protein kinase CLK1/CLK4; test: Inhibition of CLK1/4 in human MDA-MB-231 cells assessed as down regulation of S6 kinase expression at 20 uM after 3 days by Western blot analysis relative to control; type: cell-based; in short: as §1
[8] = target: T2, Dual specificity protein kinase CLK1/CLK4; test: Inhibition of CLK1/4 in human MDA-MB-231 cells assessed as down regulation of EGFR expression at 10 uM after 3 days by Western blot analysis relative to control; type: cell-based; in short: as §1
[9] = target: T2, Dual specificity protein kinase CLK1/CLK4; test: Inhibition of CLK1/4 in human T24 cells assessed as down regulation of EGFR expression at 5 uM after 3 days by Western blot analysis relative to control; type: cell-based; in short: as §1
[10] = target: T2, Dual specificity protein kinase CLK1/CLK4; test: Inhibition of CLK1/4 in human MDA-MB-231 cells assessed as down regulation of EGFR expression at 5 uM after 3 days by Western blot analysis relative to control; type: cell-based; in short: as §1
[11] = target: T2, Dual specificity protein kinase CLK1/CLK4; test: Inhibition of CLK1/4 in human T24 cells assessed as down regulation of HDAC1 expression at 5 uM after 3 days by Western blot analysis relative to control; type: cell-based; in short: as §1
[12] = target: T2, Dual specificity protein kinase CLK1/CLK4; test: Inhibition of CLK1/4 in human T24 cells assessed as down regulation of HDAC1 expression at 15 uM after 3 days by Western blot analysis relative to control; type: cell-based; in short: as §1
MDA-MB-231 = test: Cytotoxicity against human MDA-MB-231 cells assessed as growth inhibition after 5 days by MTT assay; type: functional; settings: MDA-MB-231, 120 h
In short: (§2)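 They were seeded at 5000 cells per well onto compound or DMSO (0.2% final). Plates were kept 5 days at 37 °C in 5% CO2 with no medium change, then read by MTT.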

[13] = target: T2, Dual specificity protein kinase CLK1/CLK4; test: Inhibition of CLK1/4 in human MDA-MB-231 cells assessed as down regulation of S6 kinase expression at 5 uM after 3 days by Western blot analysis relative to control; type: cell-based; in short: as §1
[14] = target: T2, Dual specificity protein kinase CLK1/CLK4; test: Inhibition of CLK1/4 in human MDA-MB-231 cells assessed as down regulation of S6 kinase expression at 2.5 uM after 3 days by Western blot analysis relative to control; type: cell-based; in short: as §1
[15] = target: T2, Dual specificity protein kinase CLK1/CLK4; test: Inhibition of CLK1/4 in human T24 cells assessed as down regulation of EGFR expression at 15 uM after 3 days by Western blot analysis relative to control; type: cell-based; in short: as §1
[16] = target: T2, Dual specificity protein kinase CLK1/CLK4; test: Inhibition of CLK1/4 in human MDA-MB-231 cells assessed as down regulation of EGFR expression after 3 days by Western blot analysis; type: cell-based; in short: as §1
T-24 = test: Cytotoxicity against human T24 cells assessed as growth inhibition after 5 days by MTT assay; type: functional; settings: T-24, 120 h; in short: as §2
[17] = target: T2, Dual specificity protein kinase CLK1/CLK4; test: Inhibition of CLK1/4 in human MDA-MB-231 cells assessed as down regulation of S6 kinase expression at 10 uM after 3 days by Western blot analysis relative to control; type: cell-based; in short: as §1
[18] = target: T2, Dual specificity protein kinase CLK1/CLK4; test: Inhibition of CLK1/4 in human T24 cells assessed as down regulation of EGFR expression at 10 uM after 3 days by Western blot analysis relative to control; type: cell-based; in short: as §1
[19] = target: T2, Dual specificity protein kinase CLK1/CLK4; test: Inhibition of CLK1/4 in human T24 cells assessed as down regulation of EGFR expression after 3 days by Western blot analysis; type: cell-based; in short: as §1
[20] = target: T1, Dual specificity protein kinase CLK1; test: Inhibition of recombinant human GST-tagged Clk1 expressed in Escherichia coli using RS repeat substrate peptide after 15 mins in presence of [gamma-32]-ATP
Target sequence in this assay (P49759 whole entry): as the sequence (P49759 whole entry, looked up) above

[21] = target: T3, Dual specificity tyrosine-phosphorylation-regulated kinase 1A (Homo sapiens, UniProt Q13627); test: Inhibition of N-terminal His6-tagged recombinant human Dyrk1A expressed in Escherichia coli BL21 (DE3) using KKISGRLSPIMTEQ-NH2 as substrate after 15 mins in presence of [gamma-32]-ATP
[22] = target: Dual specificity tyrosine-phosphorylation-regulated kinase 4 (Homo sapiens) (UniProt Q9NR20); test: Inhibition of DYRK4 (unknown origin) using KKISGRLSPIMTEQ-NH2 as substrate at 1 uM after 15 mins in presence of [gamma-32P]-ATP
THP-1 = test: Cytotoxicity against human THP1 cells assessed as growth inhibition after 5 days by MTT assay; type: functional; settings: THP-1, 120 h; in short: as §2
[23] = target: Dual specificity tyrosine-phosphorylation-regulated kinase 1B (Homo sapiens, UniProt Q9Y463); test: Inhibition of full length recombinant GST-tagged human DYRK1B expressed in baculovirus using KKISGRLSPIMTEQ-NH2 as substrate at 1 uM after 15 mins
Dual specificity tyrosine-phosphorylation-regulated kinase 1B, sequence (Q9Y463 whole entry, looked up): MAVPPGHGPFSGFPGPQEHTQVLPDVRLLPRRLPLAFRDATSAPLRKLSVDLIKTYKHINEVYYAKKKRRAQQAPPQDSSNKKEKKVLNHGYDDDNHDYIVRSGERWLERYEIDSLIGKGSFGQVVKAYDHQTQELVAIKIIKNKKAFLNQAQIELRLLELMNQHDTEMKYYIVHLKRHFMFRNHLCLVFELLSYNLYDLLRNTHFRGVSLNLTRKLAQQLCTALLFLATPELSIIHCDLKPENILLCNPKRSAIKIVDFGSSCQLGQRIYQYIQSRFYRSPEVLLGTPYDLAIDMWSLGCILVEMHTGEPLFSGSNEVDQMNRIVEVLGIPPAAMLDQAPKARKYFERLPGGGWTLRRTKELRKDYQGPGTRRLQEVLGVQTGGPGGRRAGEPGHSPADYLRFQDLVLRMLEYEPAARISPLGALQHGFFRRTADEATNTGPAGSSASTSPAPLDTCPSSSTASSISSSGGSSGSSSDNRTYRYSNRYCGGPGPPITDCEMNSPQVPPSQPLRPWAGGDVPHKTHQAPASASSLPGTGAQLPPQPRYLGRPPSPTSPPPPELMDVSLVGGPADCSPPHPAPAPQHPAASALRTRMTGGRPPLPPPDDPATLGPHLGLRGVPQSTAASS

T47D = test: Cytotoxicity against human T47D cells assessed as growth inhibition after 5 days by MTT assay; type: functional; settings: 120 h; in short: as §2
[24] = target: Dual specificity tyrosine-phosphorylation-regulated kinase 3 (Homo sapiens) (UniProt O43781); test: Inhibition of DYRK3 (unknown origin) using KKISGRLSPIMTEQ-NH2 as substrate at 1 uM after 15 mins in presence of [gamma-32P]-ATP
[25] = target: SRSF protein kinase 2 (Homo sapiens) (UniProt P78362); test: Inhibition of SRPK2 (unknown origin) at 1 uM
SRSF protein kinase 2 (Homo sapiens), sequence (P78362 whole entry, looked up): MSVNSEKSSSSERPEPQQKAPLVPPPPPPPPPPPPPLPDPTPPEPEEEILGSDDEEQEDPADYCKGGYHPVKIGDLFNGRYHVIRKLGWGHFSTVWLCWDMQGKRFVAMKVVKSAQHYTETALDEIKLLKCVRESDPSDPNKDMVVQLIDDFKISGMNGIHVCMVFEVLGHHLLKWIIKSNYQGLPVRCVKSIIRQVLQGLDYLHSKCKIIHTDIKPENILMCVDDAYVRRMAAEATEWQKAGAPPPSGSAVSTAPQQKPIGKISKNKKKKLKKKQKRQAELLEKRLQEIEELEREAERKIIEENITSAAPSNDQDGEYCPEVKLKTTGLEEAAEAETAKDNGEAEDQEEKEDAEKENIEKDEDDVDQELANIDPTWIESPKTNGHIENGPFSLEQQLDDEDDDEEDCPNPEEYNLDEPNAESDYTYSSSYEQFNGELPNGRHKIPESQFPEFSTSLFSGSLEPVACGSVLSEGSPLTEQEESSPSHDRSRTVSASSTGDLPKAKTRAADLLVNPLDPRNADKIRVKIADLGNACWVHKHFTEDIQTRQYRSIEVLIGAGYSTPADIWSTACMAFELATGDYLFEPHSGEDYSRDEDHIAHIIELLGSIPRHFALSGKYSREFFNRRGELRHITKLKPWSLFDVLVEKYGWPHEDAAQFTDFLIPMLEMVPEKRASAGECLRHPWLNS
In short: (§3)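 Tested in a commercial kinase profiling panel at an ATP concentration of 100 μM. Data are the mean of duplicates that differed by less than 7%.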

[26] = target: Dual specificity protein kinase CLK3 (Mus musculus) (UniProt O35492); test: Inhibition of recombinant GST-tagged mouse CLK3 using GRSRSRSRSRSR as substrate at 1 uM after 30 mins in presence of [gamma-32P]-ATP by scintillation counting method
Dual specificity protein kinase CLK3 (Mus musculus), sequence (O35492 whole entry): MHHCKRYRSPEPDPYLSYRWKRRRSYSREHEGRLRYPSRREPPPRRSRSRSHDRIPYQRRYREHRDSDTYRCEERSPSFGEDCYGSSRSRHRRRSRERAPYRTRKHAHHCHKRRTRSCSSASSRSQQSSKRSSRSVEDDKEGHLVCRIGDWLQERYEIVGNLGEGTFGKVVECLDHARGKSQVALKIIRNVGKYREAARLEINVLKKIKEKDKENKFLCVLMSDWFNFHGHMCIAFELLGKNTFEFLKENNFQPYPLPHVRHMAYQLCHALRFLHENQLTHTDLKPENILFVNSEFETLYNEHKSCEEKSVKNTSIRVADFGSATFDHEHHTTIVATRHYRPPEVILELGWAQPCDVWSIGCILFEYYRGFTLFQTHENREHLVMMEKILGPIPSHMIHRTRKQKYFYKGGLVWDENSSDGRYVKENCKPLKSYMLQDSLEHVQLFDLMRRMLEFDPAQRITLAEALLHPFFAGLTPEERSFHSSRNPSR

[27] = target: Serine/threonine-protein kinase haspin (Homo sapiens) (UniProt Q8TF76); test: Inhibition of MBP-Haspin (unknown origin) at 1 uM after 10 mins by TR-FRET assay; in short: as §3
PBL = test: Cytotoxicity against human PBL after 2 days by MTT assay; type: cell-based; settings: 48 h
In short: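 Cells plated at 30 000 per well with test compounds or DMSO control for 2 days, then MTT read-out. LC50 reported as the mean of at least two independent experiments.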

[28] = Cytotoxicity against HEK293 cells assessed as growth inhibition; type: cell-based; settings: human
In short: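 Cytotoxicity was tested in proliferating HEK293 cells with GI50 as the read-out. Data are the mean of at least two independent experiments.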

[29] = target: Dual specificity protein kinase CLK2 (Mus musculus) (UniProt O35491); test: Inhibition of recombinant GST-tagged mouse CLK2 using GRSRSRSRSRSR as substrate at 1 uM after 30 mins in presence of [gamma-32P]-ATP by scintillation counting method
Dual specificity protein kinase CLK2 (Mus musculus), sequence (O35491 whole entry, looked up): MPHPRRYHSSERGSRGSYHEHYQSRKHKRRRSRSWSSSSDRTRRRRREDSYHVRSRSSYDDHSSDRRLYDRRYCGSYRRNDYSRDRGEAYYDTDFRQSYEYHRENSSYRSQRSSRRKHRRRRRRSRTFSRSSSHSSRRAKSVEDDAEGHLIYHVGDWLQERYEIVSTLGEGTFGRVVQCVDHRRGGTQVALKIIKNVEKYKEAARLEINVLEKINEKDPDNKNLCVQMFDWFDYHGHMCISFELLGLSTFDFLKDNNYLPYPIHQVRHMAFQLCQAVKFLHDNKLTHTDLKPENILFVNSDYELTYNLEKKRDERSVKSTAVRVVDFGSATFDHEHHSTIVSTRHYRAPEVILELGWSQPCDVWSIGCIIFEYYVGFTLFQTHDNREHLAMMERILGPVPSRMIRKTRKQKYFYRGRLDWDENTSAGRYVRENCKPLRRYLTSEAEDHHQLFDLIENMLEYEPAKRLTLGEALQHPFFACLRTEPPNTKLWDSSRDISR

HepG2 = test: Cytotoxicity against human HepG2 cells assessed as growth inhibition after 5 days by MTT assay; type: functional; settings: HepG2, 120 h; in short: as §2
[30] = target: T3, Dual specificity tyrosine-phosphorylation-regulated kinase 1A; test: Inhibition of N-terminal His6-tagged recombinant human Dyrk1A expressed in Escherichia coli BL21 (DE3) using KKISGRLSPIMTEQ-NH2 as substrate at 1 uM after 15 mins in presence of [gamma-32]-ATP; settings: 0.25 h
[31] = target: Dual specificity protein kinase CLK4 (Mus musculus) (UniProt O35493); test: Inhibition of recombinant GST-tagged mouse CLK4 using GRSRSRSRSRSR as substrate at 1 uM after 30 mins in presence of [gamma-32P]-ATP by scintillation counting method
[32] = target: Serine/threonine-protein kinase 17A (Homo sapiens) (UniProt Q9UEE5); test: Inhibition of STK17A (unknown origin) at 1 uM after 15 mins; in short: as §3
Serine/threonine-protein kinase 17A (Homo sapiens), sequence (Q9UEE5 whole entry): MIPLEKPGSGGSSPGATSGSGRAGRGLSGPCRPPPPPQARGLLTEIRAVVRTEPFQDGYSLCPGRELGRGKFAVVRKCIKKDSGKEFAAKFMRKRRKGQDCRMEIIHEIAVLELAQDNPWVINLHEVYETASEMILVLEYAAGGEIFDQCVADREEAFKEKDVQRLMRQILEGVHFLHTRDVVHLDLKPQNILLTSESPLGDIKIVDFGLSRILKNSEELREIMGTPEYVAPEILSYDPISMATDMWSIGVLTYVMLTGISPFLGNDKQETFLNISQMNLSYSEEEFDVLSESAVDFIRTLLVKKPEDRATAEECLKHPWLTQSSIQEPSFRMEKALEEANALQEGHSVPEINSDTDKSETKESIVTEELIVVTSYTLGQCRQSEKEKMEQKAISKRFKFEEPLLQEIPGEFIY

[33] = target: T1, Dual specificity protein kinase CLK1; test: Inhibition of recombinant human GST-tagged Clk1 expressed in Escherichia coli at 1 uM using RS repeat substrate peptide after 15 mins in presence of [gamma-32]-ATP
Target sequence in this assay (P49759 whole entry, looked up): as the sequence (P49759 whole entry, looked up) above

[34] = target: Myosin light chain kinase 2, skeletal/cardiac muscle (Homo sapiens) (UniProt Q9H1R3); test: Inhibition of MLCK2 (unknown origin) at 1 uM after 15 mins; in short: as §3
Myosin light chain kinase 2, skeletal/cardiac muscle (Homo sapiens), sequence (Q9H1R3 whole entry): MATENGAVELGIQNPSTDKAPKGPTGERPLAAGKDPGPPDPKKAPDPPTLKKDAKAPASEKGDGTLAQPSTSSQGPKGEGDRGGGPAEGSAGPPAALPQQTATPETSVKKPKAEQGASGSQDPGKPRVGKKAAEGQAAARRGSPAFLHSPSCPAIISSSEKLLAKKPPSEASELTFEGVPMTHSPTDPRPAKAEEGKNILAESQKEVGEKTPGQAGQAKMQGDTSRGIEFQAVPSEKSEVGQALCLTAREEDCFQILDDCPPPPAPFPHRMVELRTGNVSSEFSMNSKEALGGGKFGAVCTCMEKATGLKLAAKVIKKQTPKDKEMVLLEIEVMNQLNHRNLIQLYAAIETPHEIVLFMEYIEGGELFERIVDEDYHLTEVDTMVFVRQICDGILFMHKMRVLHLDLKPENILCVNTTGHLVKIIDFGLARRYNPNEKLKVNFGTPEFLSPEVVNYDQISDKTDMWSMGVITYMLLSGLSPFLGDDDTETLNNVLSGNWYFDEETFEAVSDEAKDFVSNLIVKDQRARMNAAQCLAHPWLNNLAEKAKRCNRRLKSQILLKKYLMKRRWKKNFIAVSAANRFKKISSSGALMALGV

[35] = target: SRSF protein kinase 1 (Homo sapiens) (UniProt Q96SB4); test: Inhibition of SRPK1 (unknown origin) at 1 uM; in short: as §3
SRSF protein kinase 1 (Homo sapiens), sequence (Q96SB4 whole entry): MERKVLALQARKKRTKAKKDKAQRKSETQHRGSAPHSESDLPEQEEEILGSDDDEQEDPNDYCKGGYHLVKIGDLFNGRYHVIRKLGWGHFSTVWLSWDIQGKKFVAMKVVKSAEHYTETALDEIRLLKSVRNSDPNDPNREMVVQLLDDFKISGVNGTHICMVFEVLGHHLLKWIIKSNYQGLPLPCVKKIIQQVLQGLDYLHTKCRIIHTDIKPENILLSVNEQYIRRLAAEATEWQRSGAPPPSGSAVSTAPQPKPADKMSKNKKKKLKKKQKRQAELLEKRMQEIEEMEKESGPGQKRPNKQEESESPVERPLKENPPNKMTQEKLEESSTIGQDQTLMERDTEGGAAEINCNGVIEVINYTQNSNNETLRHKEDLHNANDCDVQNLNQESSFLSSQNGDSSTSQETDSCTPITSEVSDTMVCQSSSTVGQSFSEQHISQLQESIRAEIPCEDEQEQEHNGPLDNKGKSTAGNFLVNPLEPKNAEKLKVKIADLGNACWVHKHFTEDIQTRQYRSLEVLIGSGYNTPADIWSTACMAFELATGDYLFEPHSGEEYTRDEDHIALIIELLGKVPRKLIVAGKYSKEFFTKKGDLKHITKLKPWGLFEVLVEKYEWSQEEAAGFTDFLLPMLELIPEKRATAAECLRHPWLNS

SMILES: COc1ccc2sc(C(=O)N[C@H](C(=O)O)C(C)C)cc2c1
inhibition [1]: 0%

SMILES: COc1ccc2sc(C(=O)NCCc3ccccc3)cc2c1
IC50 [20]: 0.107 µM
inhibition [1]: 50.7%

SMILES: COc1ccc2sc(C(=O)N(C)Cc3ccccc3)cc2c1
IC50 [21]: 0.52 µM
inhibition [22]: inactive
GI50 (THP-1): > 30 µM
inhibition [23]: 58%
GI50 (T47D): 28.8 µM
inhibition [24]: inactive
GI50 (MDA-MB-231): 24.2 µM
IC50 [20]: 0.045 µM
inhibition [25]: 10%
inhibition [26]: 44%
inhibition [27]: 12%
LC50 (PBL): > 30 µM
GI50 (T-24): 2.7 µM
GI50 [28]: > 30 µM
inhibition [29]: 73%
GI50 (HepG2): 3.7 µM
inhibition [1]: 70.6%
inhibition at 1 µM [30]: 54%
inhibition [31]: 101%
inhibition [32]: 23%
inhibition [33]: 81%
inhibition [34]: inactive
inhibition [35]: 4%

SMILES: COc1ccc2sc(C(=O)N(C)Cc3ccccn3)cc2c1
inhibition [1]: 34.6%

SMILES: COc1ccc2sc(C(=O)NCC(F)(F)F)cc2c1
inhibition [1]: 39.8%

Now from value to molecule, other results behind:

inhibition [2]: 16.1%
inhibition [3]: 25.1%
inhibition [4]: 13.1%
IC50 [5]: > 20 µM
IC50 [6]: > 15 µM
inhibition [7]: 10.9%
inhibition [8]: 30.9%
inhibition [9]: 26%
inhibition [10]: 36.7%
inhibition [11]: 13.7%
inhibition [12]: 0%
inhibition [13]: 7.8%
inhibition [14]: 0%
inhibition [15]: 36.6%
IC50 [16]: > 20 µM
inhibition [17]: 8%
inhibition [1]: 33.9%
inhibition [18]: 32.9%
IC50 [19]: > 15 µM
SMILES: COc1ccc2sc(C(=O)NCc3cccc(F)c3)cc2c1
GI50 (MDA-MB-231): > 40 µM
GI50 (T-24): > 40 µM

IC50 [20]: 0.084 µM
inhibition [1]: 59.4%
SMILES: COc1ccc2sc(C(=O)NCc3ccccc3)cc2c1

inhibition [1]: 28.9%
SMILES: COc1ccc2sc(C(=O)NCc3cccnc3)cc2c1

inhibition [1]: 23.2%
SMILES: COc1ccc2sc(C(=O)NCc3ccccc3F)cc2c1
